Fh CTSL1 inh: counter-screen for PFM18AAP inhibitors: inhibitors of F. hepatica cathepsin L1; inhibition, % at 5.96 µM; AID 1906; recombinant F. hepatica cathepsin L1, Z-Leu-Arg-MCA fluorescence; 0.49% of 300,000 active;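 active means inhibition above the mean of all tested compounds plus 3 SD, set per screening campaign, cut at about 17% in these data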;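 further: 0% = plate median of test compound wells and 100% = 1 µM Z-Phe-Ala-diazomethylketone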
PAD4 FP inh: blocks human protein arginine deiminase 4. Q9UM07. recombinant PAD4, RCA probe fluorescence polarization. inhibition, % at 6.36 µM. 0.41% of 330,000 active. AID 485272;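 active means percent inhibition above a cutoff equal to the mean of all tested compounds plus 3 SD, cut at about 15% in these data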;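 further: 0% = PAD4 with RCA probe and DMSO and 100% = probe without PAD4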
PRMT1 FP inh: PRMT1 (human) inhibition, primary screen. Q99873. recombinant PRMT1, activity-based probe fluorescence polarization. inhibition, % at 2.79 µM. 1.3% of 370,000 active. AID 652257;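 active means inhibition above about 21% made by adding two undisclosed values, limit read from the data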
TDP2 absorb: TDP2 (human) inhibition, absorbance primary screen | 0.34% of 370,000 active | recombinant TDP2, T5PNP hydrolysis, p-nitrophenol absorbance 415 nm | inhibition, % at 12.8 µM | O95551;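 active means inhibition above the mean of all tested compounds plus 3 SD, set per campaign, cut at about 25% in these data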;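 further: 0% = DMSO with enzyme and 100% = buffer with substrate but no TDP2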
Target sequence (O95551 whole entry, looked up): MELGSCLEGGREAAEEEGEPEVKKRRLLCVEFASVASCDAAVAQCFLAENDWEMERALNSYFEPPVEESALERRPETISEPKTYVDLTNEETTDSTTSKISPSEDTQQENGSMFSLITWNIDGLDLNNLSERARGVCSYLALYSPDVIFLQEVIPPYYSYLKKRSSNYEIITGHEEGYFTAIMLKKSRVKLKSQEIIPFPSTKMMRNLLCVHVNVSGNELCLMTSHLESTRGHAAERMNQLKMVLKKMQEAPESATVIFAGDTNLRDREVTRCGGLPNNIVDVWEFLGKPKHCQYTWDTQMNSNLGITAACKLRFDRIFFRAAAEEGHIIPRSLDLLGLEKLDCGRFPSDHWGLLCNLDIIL
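Read-out basis: percent inhibition. System: recombinant human TDP2. Buffer or medium: Mg2+-containing Tris-HCl buffer, pH 7.5. Repeats: single replicate. Timing: reaction 2 h, 37 °C. Benchmarks: high control without enzyme, low control DMSO plus TDP2. Probe or stimulus: 5 mM T5PNP. Doses: 12.8 µM only. Measured by: epi absorbance of p-nitrophenol freed from T5PNP by hydrolysis.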
GSTO1 inh: blocks human GSTO1 in RBBP9 counter-screen; P78417; recombinant GSTO1, activity-based probe fluorescence polarization; inhibition, % at 5.96 µM; 1.1% of 300,000 active;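 active means inhibition above the campaign mean inhibition plus 3 SD, cut at about 35% in these data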;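 further: 0% = GSTO1-1 with DMSO and 100% = wells lacking GSTO1-1 enzyme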
Target sequence (P78417 whole entry, looked up): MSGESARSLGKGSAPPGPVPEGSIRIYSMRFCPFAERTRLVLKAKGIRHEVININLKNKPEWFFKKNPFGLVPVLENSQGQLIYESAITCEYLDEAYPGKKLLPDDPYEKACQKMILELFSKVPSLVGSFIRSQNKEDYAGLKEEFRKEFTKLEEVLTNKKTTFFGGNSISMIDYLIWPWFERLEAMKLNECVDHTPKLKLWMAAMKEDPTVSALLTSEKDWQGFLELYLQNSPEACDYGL
Numbers without * were called inactive; . = no result shown. Only some compounds are listed: those with a hit (about 2.5% of all), similar ones and a draw of the others.

SMILES | Fh CTSL1 inh | PAD4 FP inh | PRMT1 FP inh | TDP2 absorb | GSTO1 inh
CCCn1cc(C(CC(=O)O)C(=O)O)c2ccccc21 (stereo unspecified) | 17* | 0 | 3 | 3 | 6
Cc1ccc(-c2csc3ncn(-n4c(C)ccc4C)c(=O)c23)o1 | 4 | -2 | 24* | 2 | 16
COC(=O)[C@]12C[C@H](CC(=O)N3CCN(C(=O)c4ccco4)CC3)C(=O)N(CCC3=CCCCC3)C1=C[C@H](C(C)C)O[C@@H]2C1CC1 | . | . | -4 | -1 | .
COc1cc(NC(=O)NC2CCCCN(Cc3cccc(Cl)c3)C2=O)cc(OC)c1 (stereo unspecified) | . | . | 0 | 3 | .
CCN(CC)S(=O)(=O)c1ccc(N2CCCC2)c(NC(=O)CC(C)(C)C)c1 | 20* | 3 | -4 | 3 | 8
CCc1cc[n+](C(C(=S)Nc2cccc(C)c2)=C([O-])c2ccc(C)c([N+](=O)[O-])c2)cc1 | . | . | 20 | -8 | .
CC1(C)CC(=O)C2=C(C1)OC1=C(C(=O)CC(C)(C)C1)C2c1ccc(O)cc1O | 5 | -5 | 78* | -13 | 9
CCN=c1scc(C)n1/N=C/c1ccc(O)c(O)c1O | 1 | 3 | 60* | -3 | 69*
CCc1cc(C(=O)N=Nc2c(O)[nH]c3ccc([N+](=O)[O-])cc23)c2ccccc2n1 | 14 | -7 | 1 | 12 | 43*
O=C(OCCCN1CCC2(CCCCC2)C1=O)c1ccccc1 | . | . | 5 | -5 | .
Cc1ccc(-n2c(N)c(C(=O)N3CCCCC3)sc2=S)cc1 | 8 | -3 | 5 | 2 | 4
CCOC(=O)/C=C/C(=O)Nc1ccc(-c2nnc3n2CCCCC3)cc1 | 37* | -7 | 0 | 0 | 0
Cc1c(NC(=O)C2CCCN(S(=O)(=O)c3cccc4ccccc34)C2)c(=O)n(-c2ccccc2)n1C (stereo unspecified) | . | . | -2 | 0 | .
CC(=O)c1ccc2c(c1)C1C=CCC1C(C(=O)O)N2 (stereo unspecified) | . | . | 71* | 12 | .
Oc1c(N=Nc2nn[nH]n2)ccc2ccccc12 | . | . | 35* | 26* | .
O=C(Cn1c(=O)n(Cc2ccco2)c(=O)c2c3c(sc21)CCCCC3)c1ccccc1 | 5 | 2 | . | . | 4
O=C(NCCc1ccccc1)OCc1cn(Cc2cccc(Cl)c2)nn1 | . | . | -1 | 6 | .
CCC1CCc2sc(C(=O)OCC(=O)N(CCOC)c3c(N)n(Cc4ccccc4)c(=O)[nH]c3=O)cc2C1 (stereo unspecified) | 0 | 1 | 3 | 0 | -6
COC(=O)[C@]12C=CCN1[C@@H](c1ccc(OC)c(OC)c1)c1c(c3ccccc3n1S(=O)(=O)c1ccc(C)cc1)C2 | . | . | 6 | -5 | .
COP(=O)(OC)c1ccc(NCc2cc(O)ccc2O)cc1 | . | . | 22* | -5 | .
C#CCCCN([C@H](C(=O)OC)C(C)C)S(=O)(=O)c1ccc(F)cc1Br | . | . | 2 | -12 | .
Cc1cc2c(SCc3ccccc3Cl)nc(N)nc2nc1C | . | . | 24* | -10 | .
C/C(CC(=O)Nc1ccc(Cl)c(Cl)c1)=N\NC(N)=S | 30* | -7 | -1 | 6 | -11
CSCc1cc(C(=O)NC2CC2)c(N)s1 | . | . | 23* | 7 | .
COc1ccc(-n2c(SCc3nc4ccccc4[nH]3)nc3ccccc3c2=O)cc1 | . | . | 2 | 9 | .
SMILES | Fh CTSL1 inh | PAD4 FP inh | PRMT1 FP inh | TDP2 absorb | GSTO1 inh
COc1ccc(N(C(=O)c2ccco2)C(C(=O)NC2CCCCC2)c2cccs2)cc1OC (stereo unspecified) | 0 | -5 | 0 | 4 | 0
NC(=S)N=Nc1c(O)[nH]c2ccc(F)cc12 | 4 | -2 | 8 | 1 | 3
CNC(C#Cc1ccccc1)c1ccccc1C(F)(F)F (stereo unspecified) | . | . | -1 | 2 | .
O=C(Nc1ccccc1C(=O)NCCCN1CCOCC1)c1cccc([N+](=O)[O-])c1 | 18* | 0 | -5 | -4 | 3
NC(=S)N/N=C/c1ccc(-c2ccc([N+](=O)[O-])cc2)o1 | 22* | -4 | 21* | -11 | 11
Cc1ccc(NC(=O)CC2S/C(=N/c3nccs3)N(C)C2=O)cc1C (stereo unspecified) | 41* | -1 | 0 | -4 | -3
COC(=O)CS(=O)(=O)c1nnc([C@H](Cc2ccccc2)NC(=O)OC(C)(C)C)o1 | 24* | -2 | 13 | 2 | -13
CCc1nnc(NC(=O)CSc2nc3c(C)cccc3[nH]2)s1 | 6 | 0 | 2 | 8 | 36*
Cc1cc(NS(=O)(=O)c2ccc(Nc3nc(-c4sc(N)nc4C)cs3)cc2)no1 | 6 | -21 | . | . | 37*
CCOC(=O)C1Nc2ccccc2C2C(O)C(O)CC12 (stereo unspecified) | -2 | -5 | 27* | 22 | 20
Cc1nn(-c2ccccc2)c(Cl)c1CN(C(=O)CCl)c1cccc2ccccc12 | 9 | 8 | 1 | -4 | 89*
O=C(NCc1ccc(F)c(F)c1)C1CCCN(c2nc3ccccc3o2)C1 (stereo unspecified) | . | . | 16 | -14 | .
O=C(NNc1nc2cc3c(cc2s1)OCO3)c1ccc(F)cc1 | -5 | 2 | 23* | 1 | 3
COc1ccc(/C=C2\CC3(OC(=O)C4CCCC4)CCCN2C3)cc1 (stereo unspecified) | . | . | 0 | 7 | .
CCCCCCCCN1C(=O)N2Cc3ccc(C)cc3C2CS1(=O)=O (stereo unspecified) | . | . | 1 | 3 | .
COc1ccc(N2C(=O)c3cccc4cccc(c34)C2=O)cc1 | 5 | 1 | -2 | -1 | 6
O=C(COCc1ccncc1)N1CCN(c2ccc(F)cc2Cl)CC1 | . | . | 2 | 10 | .
CCN1C(=O)CC(NCc2ccc(S(N)(=O)=O)cc2)C1=O (stereo unspecified) | -2 | 1 | 4 | -3 | 3
COc1ccc(C(C(=O)N(C)C2CCCC2)N(Cc2ccc(F)cc2)C(=O)c2cc(C)[nH]n2)cc1OC (stereo unspecified) | . | . | -4 | -10 | .
O=C(OCCCOC(=O)c1ccc([N+](=O)[O-])o1)c1ccc([N+](=O)[O-])o1 | 23* | -14 | 0 | 15 | 21
O=C(CSc1ccc2c(c1)OCCO2)NCc1ccco1 | 3 | 1 | 22* | -4 | 10
C=C(CCC(=O)c1ccccc1)C(=O)c1ccccc1 | 41* | 4 | 6 | 1 | -37
O=C1NN(c2ccccc2)C(=O)/C1=C\c1ccc2c(c1)OCO2 | 1 | -2 | -1 | 2 | 10
S=c1[nH]nc(-c2n[nH]c3c2CCC3)n1N=Cc1c[nH]c2ccccc12 | . | . | 22* | -3 | .
O=C(CSc1nc2scc(-c3ccco3)c2c(=O)n1-c1ccccc1)N1CCOCC1 | -2 | 2 | 4 | -13 | 5
Cc1cc(NS(=O)(=O)c2ccc(NC(=O)Cc3ccc(Cl)c(F)c3)cc2)no1 | . | . | 1 | -3 | .
CC1CN2C(c3ccc([N+](=O)[O-])cc3)=CSC2=N1 (stereo unspecified) | 0 | 1 | 22* | 1 | -1

Source: PubChem
